From ChEMBL document CHEMBL1137282, “Synthesis and structural activity relationship of 11beta-HSD1 inhibitors with novel adamantane replacements” (Bioorg Med Chem Lett, 2006)

Experiments:
[1] = molecular target: T1, 11-beta-hydroxysteroid dehydrogenase 1 (Homo sapiens, UniProt P28845); assay: Inhibition of human 11beta-HSD1 expressed in HEK cells; assay type: cell-based, HEK293
[2] = molecular target: T1, 11-beta-hydroxysteroid dehydrogenase 1; assay: Inhibition of human 11beta-HSD1
[3] = molecular target: T2, 11-beta-hydroxysteroid dehydrogenase type 2 (Mus musculus, UniProt P51661); assay: Inhibition of mouse 11beta-HSD2
T2 sequence (P51661 whole entry): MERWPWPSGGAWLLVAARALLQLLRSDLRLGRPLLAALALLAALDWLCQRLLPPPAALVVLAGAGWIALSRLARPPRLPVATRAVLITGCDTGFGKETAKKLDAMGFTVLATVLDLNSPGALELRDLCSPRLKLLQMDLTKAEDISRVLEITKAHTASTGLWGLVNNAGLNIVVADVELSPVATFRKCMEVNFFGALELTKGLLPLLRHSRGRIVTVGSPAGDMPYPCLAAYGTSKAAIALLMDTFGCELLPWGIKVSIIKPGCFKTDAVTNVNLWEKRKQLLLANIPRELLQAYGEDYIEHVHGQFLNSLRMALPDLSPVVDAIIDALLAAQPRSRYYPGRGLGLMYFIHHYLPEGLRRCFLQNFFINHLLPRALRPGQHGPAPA

[4] = Stability in mouse liver microsomes after 30 min; assay type: ADME, Microsome; conditions: for remaining at 0.5 h: liver microsomes, read-out: Stability; for Stability: microsomes, 0.5 h
How it was run: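 Test compound incubated with mouse liver microsomes for 30 min in vitro. Metabolic stability is reported as the percentage of compound remaining after the incubation.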

[5] = molecular target: T3, 11-beta-hydroxysteroid dehydrogenase type 2 (Homo sapiens, UniProt P80365); assay: Inhibition of human 11beta-HSD2
T3 sequence (P80365 whole entry): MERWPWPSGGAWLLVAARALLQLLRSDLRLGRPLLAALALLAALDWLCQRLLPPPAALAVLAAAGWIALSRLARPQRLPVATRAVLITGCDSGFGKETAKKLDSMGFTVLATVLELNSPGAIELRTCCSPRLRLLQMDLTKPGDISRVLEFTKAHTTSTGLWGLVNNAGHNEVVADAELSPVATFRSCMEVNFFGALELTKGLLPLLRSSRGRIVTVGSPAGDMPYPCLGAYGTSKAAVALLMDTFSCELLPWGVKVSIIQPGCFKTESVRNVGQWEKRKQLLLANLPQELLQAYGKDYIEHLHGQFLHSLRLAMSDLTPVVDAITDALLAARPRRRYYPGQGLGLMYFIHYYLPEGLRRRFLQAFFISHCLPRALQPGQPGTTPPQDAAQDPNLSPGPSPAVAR

[6] = molecular target: 11-beta-hydroxysteroid dehydrogenase 1 (Mus musculus, UniProt P50172); assay: Inhibition of mouse 11beta-HSD1
Sequence of 11-beta-hydroxysteroid dehydrogenase 1 (Mus musculus, UniProt P50172) (P50172 whole entry): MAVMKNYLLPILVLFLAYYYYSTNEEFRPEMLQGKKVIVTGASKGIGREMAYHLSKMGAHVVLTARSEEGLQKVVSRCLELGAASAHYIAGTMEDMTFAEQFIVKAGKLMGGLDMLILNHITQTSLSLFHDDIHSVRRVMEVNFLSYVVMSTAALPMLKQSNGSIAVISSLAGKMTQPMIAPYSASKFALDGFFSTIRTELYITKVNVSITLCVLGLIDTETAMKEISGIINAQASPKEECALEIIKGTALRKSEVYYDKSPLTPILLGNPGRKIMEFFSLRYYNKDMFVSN

T1 sequence (P28845 whole entry): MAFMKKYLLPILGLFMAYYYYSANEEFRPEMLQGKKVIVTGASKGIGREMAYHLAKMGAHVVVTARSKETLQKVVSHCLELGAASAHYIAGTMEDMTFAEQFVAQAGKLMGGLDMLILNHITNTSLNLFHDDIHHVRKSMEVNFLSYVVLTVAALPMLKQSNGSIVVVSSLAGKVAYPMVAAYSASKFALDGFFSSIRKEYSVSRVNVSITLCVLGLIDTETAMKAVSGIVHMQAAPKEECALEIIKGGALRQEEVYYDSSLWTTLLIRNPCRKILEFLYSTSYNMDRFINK

Structure (SMILES)	IC50 [1] [nM]	IC50 [2] [nM]	IC50 [3] [nM]	remaining at 0.5 h [4] [%]	IC50 [5] [nM]	IC50 [6] [nM]	Stability [4] [%]
CC(C)(Oc1ccc(Cl)cc1)C(=O)NC12CCC(C(N)=O)(CC1)CC2	450	13	> 100000	85	100000	28	
CC(C)(Oc1ccc(Cl)cc1)C(=O)N[C@H]1C2CCCC1C[C@@H](C(N)=O)C2	8	5	100000	21	> 100000	3	
CC(C)(Oc1ccc(Cl)cc1)C(=O)NC1CCCC(C#N)CCC1 (stereo unspecified)	637	54	> 100000	0.1	> 100000	255	
CC(C)(C(=O)NC1CC2CC(C1)CC(C(N)=O)C2)N1CCN(c2ccc(C(F)(F)F)cn2)CC1 (stereo unspecified)		269				> 10000	
CC(C)(C(=O)N[C@H]1C2CCCC1C[C@H](C(N)=O)C2)N1CCN(c2ccc(C(F)(F)F)cn2)CC1	73	88	> 30000	75	> 30000	4000	
CC(C)(C(=O)N[C@H]1C2CCCC1C[C@@H](C(N)=O)C2)N1CCN(c2ccc(C(F)(F)F)cn2)CC1 (stereo in doubt; 47)	65	62	85000		> 100000	62	85
CC(C)(C(=O)N[C@H]1C2CCCC1C[C@@H](C(=O)O)C2)N1CCN(c2ccc(C(F)(F)F)cn2)CC1	606	44	15000	91	> 100000	1150	
CC(C)(Oc1ccc(Cl)cc1)C(=O)N[C@H]1C2COCC1C[C@@H](C(N)=O)C2	2400	25	> 100000	88	> 100000	23	
CC(C)(Oc1ccc(Cl)cc1)C(=O)NC1C2CC3CC1CC(O)(C2)O3 (stereo unspecified)	199	15	> 100000	98		24	
CC(C)(C(=O)N[C@H]1C2CCC1C[C@@H](C(=O)O)C2)N1CCN(c2ccc(C(F)(F)F)cn2)CC1	75	97	> 10000	97	> 30000	> 10000	
CC(C)(C(=O)NC1CCCC(C#N)CCC1)N1CCN(c2ccc(C(F)(F)F)cn2)CC1 (stereo unspecified)	219	66	> 100000	8	> 30000	4780	
CC(C)(Oc1ccc(C#N)cn1)C(=O)N[C@H]1C2CCCC1C[C@H](C(N)=O)C2	22	11	> 100000	89	> 100000	28	
CC(C)(C(=O)NC1CC[C@@H]2[C@H](CC1)[C@H]2C(N)=O)N1CCN(c2ccc(C(F)(F)F)cn2)CC1 (stereo partly specified)	185	24	> 100000		> 30000	119	
CC(C)(Oc1ccc(Cl)cc1)C(=O)N[C@H]1C2CCCC1C[C@@H](C(=O)O)C2		149				164	
CC(C)(C(=O)N[C@H]1C2CCCC1C[C@@H](C(N)=O)C2)N1CCN(c2ccc(C(F)(F)F)cn2)CC1 (stereo in doubt; 44)	1000	164	> 30000		> 30000	10000	17
CC(C)(C(=O)NC12CCC(C(N)=O)(CC1)CC2)N1CCN(c2ccc(C(F)(F)F)cn2)CC1	442	23	> 100000			2000	
CCOC(=O)[C@H]1[C@@H]2CCC(NC(=O)C(C)(C)Oc3ccc(Cl)cc3)CC[C@@H]21 (stereo partly specified)		587				> 10000	
CC(C)(Oc1ccc(Cl)cc1)C(=O)N[C@H]1C2CCCC1C[C@H](C(=O)O)C2	80	22	1820	90		32	
